From ChEMBL document CHEMBL1143876, “Synthesis, analgesic, anti-inflammatory, and antimicrobial activity of some novel pyrimido[4,5-b]quinolin-4-ones” (2008) come the findings set out here.

The subject of assay [1] is Pseudomonas aeruginosa. Kind of assay: Antimicrobial activity against Pseudomonas aeruginosa at 50 ug/disk after 24 to 28 hrs. The class given is functional. As to conditions: read-out: IZ. A digest of the protocol: (§1)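 Agar disk diffusion: 5 mm paper disks loaded with 50 µg/disk in DMSO. Inhibition zones read after 24–28 h at 37 °C for bacteria, or 5 days at 28 °C for clinical Candida isolates grown on Sabouraud dextrose agar. Zone graded 6–10 mm slight, 11–15 mm moderate, >15 mm high. Reference disks: nalidixic acid 30 µg, nystatin 100 U.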

For assay [2], the system named is Escherichia coli. Kind of assay: Antimicrobial activity against Escherichia coli at 50 ug/disk after 24 to 28 hrs. The class given is functional. To be noted: read-out: IZ. A digest of the protocol: as §1
The test system of assay [3] is Mus musculus. Kind of assay: Analgesic activity in Swiss albino mouse assessed as reaction time at 15 mg/kg, po after 60 mins by hot plate test. The class given is functional. In a few lines:
(§2)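 Mice of both sexes, 25–30 g, on a hot plate at 53 ± 0.5 °C; reaction time taken to hind-paw lick or jump, 60 s cut-off. Baseline read before dosing. Oral dosing in 10% v/v Tween 80 in water: test agents 15 mg/kg, acetylsalicylic acid 100 mg/kg. Re-read at 15, 30, 60 and 90 min; means ± SE.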
(Thermal pain tests record how soon the animal reacts.)

Assay [4] has as its system Mus musculus. Kind of assay: Analgesic activity against acetic acid-induced abdominal constriction in Swiss albino mouse at 15 mg/kg, po after 20 mins by writhing test. The class given is functional, Abdomen. In a few lines:
(§3)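 Mice of both sexes, 25–30 g, dosed orally in 10% v/v Tween 80 in water. Test agents were given at 15 mg/kg and acetylsalicylic acid at 100 mg/kg. 30 min later, 0.7% acetic acid (10 ml/kg) ip. Writhes counted over 20 min; six per group. % protection = (control mean − treated mean)/control mean ×100; means ± SE.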
A general note: In writhing tests, fewer writhes than in controls are read as antinociception.

Assay [5] deals with Mus musculus. Kind of assay: Analgesic activity in Swiss albino mouse assessed as reaction time at 15 mg/kg, po after 90 mins by hot plate test. The class given is functional. In a few lines:
as §2

Assay [6] deals with Staphylococcus aureus. Kind of assay: Antimicrobial activity against Staphylococcus aureus at 50 ug/disk after 24 to 28 hrs. Type of assay: functional. To be noted: read-out: IZ. A digest of the protocol: as §1
Assay [7] deals with Mus musculus. Kind of assay: Analgesic activity in Swiss albino mouse assessed as reaction time at 15 mg/kg, po after 30 mins by hot plate test. The class given is functional. A digest of the protocol:
as §2

Assay [8] concerns Klebsiella pneumoniae. Kind of assay: Antimicrobial activity against Klebsiella pneumoniae at 50 ug/disk after 24 to 28 hrs. Type of assay: functional. To be noted: read-out: IZ. A digest of the protocol: as §1
Assay [9] has as its system Mus musculus. Kind of assay: Analgesic activity against acetic acid-induced abdominal constriction in Swiss albino mouse at 15 mg/kg, po after 20 mins by writhing test relative to acetylsalicylic acid. Type of assay: functional, Abdomen. A digest of the protocol: as §3
The subject of assay [10] is Rattus norvegicus. Kind of assay: Antiinflammatory activity against carrageenan-induced paw edema in Sprague-Dawley rat at 15 mg/kg, po after 3 hrs. Type of assay: functional. A digest of the protocol: (§4)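 Adult male rats, 150–180 g, six per group. Oral dose 1 h before 0.1 ml 1% carrageenin sc into the left hind footpad: test agents 15 mg/kg as suspension, indomethacin 10 mg/kg; vehicle 10% Tween 80. Paw volume by plethysmometer before injection, then hourly for 4 h. Edema % = (Vt−Vc)/Vc; inhibition % = (Ec−Et)/Ec. Potency taken relative to indomethacin. Means ± SE.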

The test system of assay [11] is Pseudomonas aeruginosa. Kind of assay: Antimicrobial activity against Pseudomonas aeruginosa. The class given is functional. A digest of the protocol: (§5)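 MIC found by disk diffusion using disks carrying varying amounts of compound per disk, in DMSO. Incubated 24–28 h at 37 °C for bacteria and 5 days at 28 °C for Candida. MIC given in µg/disk.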
Assay [12] deals with Rattus norvegicus. Kind of assay: Antiinflammatory activity against carrageenan-induced paw edema in Sprague-Dawley rat at 15 mg/kg, po after 2 hrs. Type of assay: functional. In a few lines:
as §4

Assay [13] has as its system Klebsiella pneumoniae. Kind of assay: Antimicrobial activity against Klebsiella pneumoniae. Type of assay: functional. In a few lines:
as §5

The subject of assay [14] is Rattus norvegicus. Kind of assay: Antiinflammatory activity against carrageenan-induced paw edema in Sprague-Dawley rat at 15 mg/kg, po after 1 hr. Type of assay: functional. A digest of the protocol:
as §4
In general terms: In the carrageenan paw model, swelling and tenderness develop within hours.

In assay [15] the test system is Rattus norvegicus. Kind of assay: Antiinflammatory activity against carrageenan-induced paw edema in Sprague-Dawley rat at 15 mg/kg, po relative to indomethacin after 1 hr. The class given is functional. In a few lines:
as §4

For assay [16], the system named is Rattus norvegicus. Kind of assay: Antiinflammatory activity against carrageenan-induced paw edema in Sprague-Dawley rat at 15 mg/kg, po relative to indomethacin after 3 hrs. The class given is functional. In a few lines:
as §4

For assay [17], the system named is Rattus norvegicus. Kind of assay: Antiinflammatory activity against carrageenan-induced paw edema in Sprague-Dawley rat at 15 mg/kg, po relative to indomethacin after 2 hrs. Type of assay: functional. A digest of the protocol:
as §4

For assay [18], the system named is Rattus norvegicus. Kind of assay: Antiinflammatory activity against carrageenan-induced paw edema in Sprague-Dawley rat at 15 mg/kg, po after 4 hrs. Type of assay: functional. In a few lines:
as §4

Assay [19] concerns Escherichia coli. Kind of assay: Antimicrobial activity against Escherichia coli. Type of assay: functional. In a few lines: as §5
Assay [20] relates to Rattus norvegicus. Kind of assay: Antiinflammatory activity against carrageenan-induced paw edema in Sprague-Dawley rat at 15 mg/kg, po relative to indomethacin after 4 hrs. Type of assay: functional. A digest of the protocol: as §4
The subject of assay [21] is Staphylococcus aureus. Kind of assay: Antimicrobial activity against Staphylococcus aureus. The class given is functional. In a few lines:
as §5

For assay [22], the system named is Candida albicans. Kind of assay: Antimicrobial activity against Candida albicans at 50 ug/disk after 5 days. The class given is functional. To be noted: 120 h, read-out: IZ. A digest of the protocol: as §1
Assay [23] concerns Nakaseomyces glabratus. Kind of assay: Antimicrobial activity against Candida glabrata at 50 ug/disk after 5 days. The class given is functional. As to conditions: for zone of inhibition at 50 µg/disc: 120 h, read-out: IZ. A digest of the protocol: as §1
The subject of assay [24] is Candida albicans. Kind of assay: Antimicrobial activity against Candida albicans. Type of assay: functional. In a few lines:
as §5

Turning to `O=c1[nH]c(=S)[nH]c2nc3c(c(-c4ccccc4)c12)CCCC3`, the zone of inhibition at 50 µg/disc in assay [1] came to 15 mm; in [2], 12 mm; in assay [6], 13 mm; in [8] it was 14 mm. Also, the Time in assay [3] stood at 10.98 s; in assay [5] it was 11.12 s; in assay [7], 8.65 s. The Activity in assay [4] worked out at 35.4%; in assay [9], 68.47%.
As a reminder, the inhibition in vivo is the share of the control response that was lost under treatment. High values mean a strong effect, low ones a weak effect. As for `Nc1n[nH]c2nc3nc4c(c(-c5ccccc5)c3c(=O)n12)CCCC4`, the inhibition in vivo at 15 mg/kg was determined as 2.8% in assay [10]; 1.2% in assay [12]; 10.1% in [14]; 17.7% in assay [15]; 6.6% in assay [16]; 2.1% in assay [17]. Moreover, the inhibition in vivo at 15 mg/kg in assay [18] was 9.5%; in assay [20], 20.5%. Besides, the MIC in [11], in assay [13], in [19] and in assay [21] was 30 µg in each case. The zone of inhibition at 50 µg/disc in [1] came out at 22 mm; in assay [2] it was 20 mm; in assay [6] it was 21 mm; in [8], 22 mm. For the same compound, the results for the Time in assay [3], in assay [5] and in [7] were 6.74 s, 7.62 s and 5.14 s, respectively. Further, the Activity amounted to 57.1% in assay [4] and 110.44% in [9].
Take `NNc1nc2nc3c(c(-c4ccccc4)c2c(=O)[nH]1)CCCC3`: the inhibition in vivo at 15 mg/kg in [10] was 21.8%; in assay [12] it was 20.8%; in [14], 30.5%; in assay [15], 53.5%; in [16], 51.1%; in assay [17], 35.7%. The values for the inhibition in vivo at 15 mg/kg in [18] and in assay [20] were 18.6% and 40.1%, respectively. The zone of inhibition at 50 µg/disc stood at 15 mm in [1], 13 mm in assay [2], 11 mm in [6] and 13 mm in [8]. The Time in assay [3] came out at 10.61 s; in assay [5], 12 s; in assay [7], 7.54 s. Moreover, the Activity came out at 52.9% in assay [4] and 102.32% in assay [9].
Consider `Cc1cc(C)n(-c2nc3nc4c(c(-c5ccccc5)c3c(=O)[nH]2)CCCC4)n1`, for which the inhibition in vivo at 15 mg/kg stood at 0.1% in assay [10]; 0.9% in assay [12]; 10.5% in assay [14]; 14.5% in [15]; 0.1% in assay [16]; 1.5% in assay [17]. In addition, the inhibition in vivo at 15 mg/kg in assay [18] is 0.8%; in assay [20], 1.7%. The MIC in [11], in [13], in assay [19] and in assay [21] was 30 µg each time. Besides, the zone of inhibition at 50 µg/disc in assay [1] was determined as 22 mm; in [2], 19 mm; in [22] it was 9 mm; in [23], 9 mm; in assay [6], 21 mm; in assay [8], 20 mm. In addition, the Time in assay [3] is listed as 10.15 s; in assay [5], 11.5 s; in assay [7] it was 8.93 s. The Activity in [4] is listed as 59.2%; in [9], 114.51%.
On to `O=c1c2c(-c3ccccc3)c3c(nc2nc2[nH]nnn12)CCCC3`, for which the MIC in [11], in assay [13], in assay [19] and in assay [21] was 30 µg throughout. Besides, the zone of inhibition at 50 µg/disc is 22 mm in [1], 18 mm in [2], 17 mm in [6] and 16 mm in [8]. The Time is 10.78 s in assay [3], 10.08 s in assay [5] and 9.16 s in [7]. The Activity in [4] was found to be 14%; in assay [9] it was 27.07%.
Take `O=c1[nH]c(N/N=C\c2ccccc2)nc2nc3c(c(-c4ccccc4)c12)CCCC3`: the zone of inhibition at 50 µg/disc was found to be 14 mm in assay [1]; 15 mm in assay [2]; 7 mm in [22]; 7 mm in [23]; 16 mm in [6]; 18 mm in assay [8]. In addition, the Time was found to be 12.52 s in assay [3], 12.68 s in assay [5] and 10.08 s in assay [7]. Moreover, the Activity in assay [4] came to 34.9%; in [9] it was 67.51%.
On to `Nn1c(-c2ccccc2)cn2c(=O)c3c(-c4ccccc4)c4c(nc3nc12)CCCC4`, for which the MIC in assay [11], in assay [13], in assay [19] and in assay [21] was 20 µg throughout. The zone of inhibition at 50 µg/disc was 23 mm in [1], 21 mm in assay [2], 19 mm in assay [6] and 22 mm in [8]. In addition, the figures for the Time in [3], in [5] and in [7] were 11.41 s, 10.67 s and 9.42 s, respectively. Besides, the Activity in [4] amounted to 37.1%; in [9], 71.76%.
`O=c1c2c(-c3ccccc3)c3c(nc2nc2n(-c4ccccc4)nc(-c4ccccc4)n12)CCCC3`: the Time in [3] came out at 11.62 s; in assay [5], 11.88 s; in assay [7], 9.84 s. Moreover, the Activity in assay [4] is 4.6%; in assay [9], 8.89%.
In the case of NYSTATIN, the inhibition zone (IZ) in [23] is 19 mm.
For `Cc1n[nH]c2nc3nc4c(c(-c5ccccc5)c3c(=O)n12)CCCC4`, the MIC in [11] is 20 µg; in assay [13], 20 µg; in assay [24] it was 50 µg; in assay [19], 20 µg; in assay [21] it was 20 µg. The zone of inhibition at 50 µg/disc in assay [1] amounted to 21 mm; in [2], 20 mm; in assay [22], 18 mm; in assay [23], 13 mm; in [6] it was 21 mm; in assay [8] it was 20 mm. For the same compound, the results for the Time in [3], in assay [5] and in assay [7] were 8.8 s, 10.4 s and 8.68 s, respectively. Besides, the results for the Activity in assay [4] and in assay [9] were 5.8% and 11.2%, respectively.
In the case of `CCn1cc(C(=O)O)c(=O)c2ccc(C)nc21` [NALIDIXIC ACID], the zone of inhibition at 50 µg/disc in assay [1] was 25 mm; in [2], 24 mm; in assay [6], 25 mm; in [8], 25 mm.
As to `O=c1[nH]c(=S)[nH]c2nc3c(c(-c4ccc(Cl)cc4)c12)CCCC3`, the zone of inhibition at 50 µg/disc in assay [1] came to 14 mm; in [2], 13 mm; in assay [6], 13 mm; in [8] it was 14 mm.
